Data taken from ChEMBL document CHEMBL3632541, “Synthesis, antileishmanial activity and cytotoxicity of 2,3-diaryl- and 2,3,8-trisubstituted imidazo[1,2-a]pyrazines” (Eur J Med Chem, 2015).
In brackets after ≈: the same amount, converted by molar mass. Activity calls are given as the source filed them. The calls are words filed in the database; no cut-off is given here.

Columns and labels:
Leishmania major [1] = test: Antileishmanial activity against promastigote form of Leishmania major MHOM/IL/81/BNI after 96 hrs by spectrofluorimetric micromethod; type: functional, organism-based
[2] = Inhibition of Leishmania major CK1.2 using RRKHAAIGpSAYSITA as substrate and [gamma-33P]ATP after 30 mins by scintillation counting
Summary of the method: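 Recombinant His-tagged L. major CK1.2 from E. coli, purified on cobalt beads. Assayed as for the porcine enzyme: CKS peptide substrate, 15 μM [γ-³³P]ATP, 30 min at 30 °C, P81 capture and scintillation counting. Activity as % of the no-inhibitor value.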

[3] = Therapeutic index, ratio of IC50 for BALB/c mouse peritoneal macrophages to IC50 for promastigote form of Leishmania major (MHOM/IL/81/BNI); settings: read-out: Ratio IC50
[4] = Cytotoxicity against BALB/c mouse peritoneal macrophages assessed as cell viability after 48 hrs by trypan blue dye exclusion method; type: cell-based; settings: Peritoneal macrophage cell
[5] = Therapeutic index, ratio of IC50 for BALB/c mouse peritoneal macrophages to IC50 for amastigote form of Leishmania major (MHOM/IL/81/BNI) in BALB/c mouse peritoneal macrophages; settings: read-out: Ratio IC50
Leishmania major [6] = test: Antileishmanial activity against amastigote form of Leishmania major MHOM/IL/81/BNI amastigote in Balb/c mouse peritoneal macrophages after 4 days by May-Grunwald-Giemsa staining-based microscopic analysis; type: functional, organism-based; settings: 96 h
Summary of the method: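 Peritoneal macrophages from Balb/c mice, 1.5 10⁵ cell/mL in RPMI 1640 + 15% FBS, left 24 h on glass slides (37 °C, 5% CO₂), then infected 24 h with stationary-phase promastigotes (1.5 × 10⁶/mL). Washed cultures exposed to 100, 10, 1 and 0.1 µM for 4 days. Fixed with methanol, Giemsa-stained. Amastigotes counted in 100 macrophages per duplicate well; IC50 from amastigotes/macrophage. Done twice.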

[7] = Inhibition of native porcine brain CK1 delta/epsilon using RRKHAAIGpSAYSITA as substrate and [gamma-33P]ATP after 30 mins by scintillation counting; parameters: species or system Sus scrofa
Summary of the method: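 Native porcine brain CK1δ/ε, in threefold-diluted buffer A (25 mM Mops pH 7.2, 15 mM MgCl₂, 5 mM EGTA, 1 mM DTT, phosphatase inhibitors). 25 μM CKS peptide substrate, 15 μM [γ-³³P]ATP, 30 min at 30 °C. Stopped on P81 paper, washed in 1% phosphoric acid, counted by scintillation. Blank subtracted; activity as % of the no-inhibitor value; DMSO controls.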

Leishmania amazonensis = test: Antileishmanial activity against axenic amastigote stage of Leishmania amazonensis MHOM/BR/76/LTB-012 by MTT method; type: functional, organism-based
Summary of the method: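 Axenic amastigotes, grown in MAA/20 medium at 32 ± 1 °C. IC50 by MTT micromethod; compounds from 10 mM DMSO stocks, DMSO ≤1% final.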

[8] = Cytotoxicity against BALB/c mouse 3T3 clone A31 cells after 48 hrs by SRB assay method; type: cell-based; settings: A31, 48 h
Summary of the method: (§1)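 Cells plated in growth medium and allowed to attach 24 h (37 °C, 5% CO₂). Time-zero plate fixed with TCA. Serial 4-fold dilutions added for 48 h. Cells fixed with cold TCA, stained with 0.2% SRB, dye solubilized in 10 mM Tris pH 10.5, absorbance read at 510 nm. GI50 is 50% absorbance reduction versus solvent controls, by linear regression. K562 counted by Coulter counter instead. 5-FU reference.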

[9] = Therapeutic index, ratio of IC50 for BALB/c mouse 3T3 clone A31 cells to IC50 for promastigote form of Leishmania major (MHOM/IL/81/BNI); type: cell-based; settings: read-out: Ratio IC50
[10] = Cytotoxicity against human M14 cells assessed as growth inhibition after 48 hrs by SRB assay method; type: cell-based; summary of the method: as §1
[11] = Cytotoxicity against human HT-29 cells assessed as growth inhibition after 48 hrs by SRB assay method; type: cell-based; summary of the method: as §1
[12] = Cytotoxicity against human H460 cells assessed as growth inhibition after 48 hrs by SRB assay method; type: cell-based, NCI-H460; summary of the method: as §1
[13] = Cytotoxicity against human DU145 cells assessed as growth inhibition after 48 hrs by SRB assay method; type: cell-based, DU-145; summary of the method: as §1
[14] = Cytotoxicity against human HuTu 80 cells assessed as growth inhibition after 48 hrs by SRB assay method; type: cell-based, HuTu80; summary of the method: as §1
[15] = Cytotoxicity against human K562 cells assessed as growth inhibition after 48 hrs by Coulter counter cell counting
[16] = Cytotoxicity against human MCF7 cells assessed as growth inhibition after 48 hrs by SRB assay method; type: cell-based; summary of the method: as §1

Row | Compound | IC50 (Leishmania major [1]) [µM] | IC50 [2] [µM] | selectivity ratio [3] | IC50 [4] [µM] | selectivity ratio [5] | IC50 (Leishmania major [6]) [µM] | IC50 [7] [µM] | Activity (Leishmania amazonensis) | IC50 [8] [µM] | selectivity ratio [9] | GI50 at 48 h [10] [µg/mL] | GI50 at 48 h [11] [µg/mL] | GI50 at 48 h [12] [µg/mL] | GI50 at 48 h [13] [µg/mL] | GI50 at 48 h [14] [µg/mL] | GI50 at 48 h [15] [µg/mL] | GI50 at 48 h [16] [µg/mL]
1 | c1ccc(-c2nc3cnccn3c2-c2ccccc2)cc1 | 26.2 | > 10 | 1.6 | 41.4 |  |  |  |  |  |  |  |  |  |  |  |  | 
2 | N=C(N)c1ccc(OCCCCCOc2ccc(C(=N)N)cc2)cc1 [PENTAMIDINE] | 4.6 |  | 33.2 | 153 | 50.9 | 3 |  |  |  |  |  |  |  |  |  |  | 
3 | Clc1cccc(-c2c(-c3ccccc3)nc3cnccn23)c1 | 14.5 |  | 3.5 | 51.5 |  |  |  |  |  |  |  |  |  |  |  |  | 
4 | c1ccc(-c2nc3cnccn3c2-c2ccncc2)cc1 | 20.1 | 1.3 | 7.7 | 154 | 57 | 2.7 | 3.3 | inactive |  |  |  |  |  |  |  |  | 
5 | CN(C)CCNc1nccn2c(-c3ccncc3)c(-c3ccccc3)nc12 | 68.8 | 0.51 | 0.9 | 64.9 |  |  | 1.6 |  | 86.5 | 1.3 | 27 (≈ 75.3 µM) | 6 (≈ 16.7 µM) | 40 (≈ 112 µM) | 47 (≈ 131 µM) | 32 (≈ 89.3 µM) | 15 (≈ 41.8 µM) | 6 (≈ 16.7 µM)
6 | c1ccc(-c2nc3c(NCCN4CCOCC4)nccn3c2-c2ccncc2)cc1 | 23.5 | 2.4 | 2.2 | 51.7 |  |  | 3.3 |  |  |  |  |  |  |  |  |  | 
7 | Clc1cc(Cl)cc(-c2c(-c3ccccc3)nc3cnccn23)c1 | 10.3 | > 10 | 3.4 | 35.6 |  |  |  |  |  |  |  |  |  |  |  |  | 
8 | O=[N+]([O-])c1ccc(-c2c(-c3ccccc3)nc3cnccn23)cc1 | 27.6 | > 10 | 4.2 | 114 |  |  |  |  |  |  |  |  |  |  |  |  | 
9 | Ic1c(-c2ccccc2)nc2c(NCCN3CCOCC3)nccn12 | 10.6 | > 10 | 3 | 31.4 |  |  | > 10 |  | 236 | 22.3 | 179 (≈ 398 µM) | 22 (≈ 49 µM) | 121 (≈ 269 µM) | 47 (≈ 105 µM) | 33 (≈ 73.4 µM) | 18 (≈ 40.1 µM) | 29 (≈ 64.5 µM)
10 | CN(C)c1nccn2c(-c3ccncc3)c(-c3ccccc3)nc12 | 31.3 | 0.48 | 4.6 | 144 | 15.3 | 9.4 | 2.4 | inactive | 155 | 5 | 84 (≈ 266 µM) | 56 (≈ 178 µM) | 70 (≈ 222 µM) | 90 (≈ 285 µM) | 50 (≈ 159 µM) | 48 (≈ 152 µM) | 32 (≈ 101 µM)
11 | Fc1ccc(-c2nc3c(NCCN4CCOCC4)nccn3c2-c2ccncc2)cc1 | 16.5 | 0.62 | 2.4 | 40.3 |  |  | 2.7 |  | 47.8 | 2.9 | 36 (≈ 86 µM) | 27 (≈ 64.5 µM) | 20 (≈ 47.8 µM) | 39 (≈ 93.2 µM) | 28 (≈ 66.9 µM) | 21 (≈ 50.2 µM) | 19 (≈ 45.4 µM)
12 | CN(C)CCNc1nccn2c(I)c(-c3ccccc3)nc12 | 24.2 | > 10 | 2.8 | 68.6 |  |  | > 10 |  | 31.9 | 1.3 | 4 (≈ 9.82 µM) | 4 (≈ 9.82 µM) | 13 (≈ 31.9 µM) | 20 (≈ 49.1 µM) | 12 (≈ 29.5 µM) | 5 (≈ 12.3 µM) | 9 (≈ 22.1 µM)
13 | COc1ccc(-c2c(-c3ccccc3)nc3cnccn23)cc1 | 17.4 | > 10 | 3.5 | 60.2 |  |  |  |  |  |  |  |  |  |  |  |  | 
14 | CN(C)c1nccn2c(I)c(-c3ccc(F)cc3)nc12 | > 100 | > 10 |  |  |  |  | > 10 |  | 99.4 |  | > 125 | > 125 | 25 (≈ 65.4 µM) | 40 (≈ 105 µM) | 22 (≈ 57.6 µM) | > 125 | 3 (≈ 7.85 µM)
15 | O=c1[nH]cc(F)c(=O)[nH]1 [FLUOROURACIL] |  |  |  |  |  |  |  |  |  |  | 0.7 (≈ 5.38 µM) | 0.4 (≈ 3.08 µM) | 0.3 (≈ 2.31 µM) | 1 (≈ 7.69 µM) | 0.4 (≈ 3.08 µM) | 0.9 (≈ 6.92 µM) | 0.3 (≈ 2.31 µM)
16 | CN(C)c1nccn2c(-c3ccncc3)c(-c3ccc(F)cc3)nc12 | 6.4 | 0.99 | 6.6 | 42 | 52.5 | 0.8 | 2.1 | inactive | > 375 | > 58.6 | > 125 | > 125 | > 125 | > 125 | 77 (≈ 231 µM) | > 125 | 52 (≈ 156 µM)
17 | Fc1ccc(-c2nc3c(NCCN4CCOCC4)nccn3c2I)cc1 | 2.8 | > 10 | 33.3 | 93.2 | 466 | 0.2 | > 10 | inactive | > 268 | > 95.6 | > 125 | > 125 | > 125 | > 125 | 73 (≈ 156 µM) | > 125 | > 125
18 | CN(C)c1nccn2c(I)c(-c3ccccc3)nc12 | 6.8 | > 10 | 4.3 | 29.2 |  |  | > 10 |  | 35.7 | 5.3 | > 125 | 38 (≈ 104 µM) | 47 (≈ 129 µM) | 39 (≈ 107 µM) | 44 (≈ 121 µM) | 16 (≈ 43.9 µM) | 3 (≈ 8.24 µM)
19 | CN(C)CCNc1nccn2c(I)c(-c3ccc(F)cc3)nc12 | 24.7 | > 10 | 1.4 | 33.8 |  |  | > 10 |  | 18.8 | 0.8 | 4 (≈ 9.41 µM) | 4 (≈ 9.41 µM) | 9 (≈ 21.2 µM) | 13 (≈ 30.6 µM) | 6 (≈ 14.1 µM) | 43 (≈ 101 µM) | 5 (≈ 11.8 µM)
20 | CN(C)CCNc1nccn2c(-c3ccncc3)c(-c3ccc(F)cc3)nc12 | 35.3 | 0.52 | 1.6 | 57.8 |  |  | 1.6 |  | 101 | 2.9 | 19 (≈ 50.5 µM) | 8 (≈ 21.3 µM) | 34 (≈ 90.3 µM) | 52 (≈ 138 µM) | 24 (≈ 63.8 µM) | 14 (≈ 37.2 µM) | 8 (≈ 21.3 µM)
21 | CCOC(=O)c1ccc(-c2c(-c3ccccc3)nc3cnccn23)cc1 | 17.5 | > 10 | 2.9 | 49.8 |  |  |  |  |  |  |  |  |  |  |  |  | 
